Measurements from ChEMBL document CHEMBL2203109, “3-Phenyl substituted 6,7-dimethoxyisoquinoline derivatives as FtsZ-targeting antibacterial agents” (Bioorg Med Chem, 2012).
In brackets after ≈: the same amount, converted by molar mass. Activity calls are given as the source filed them. The rule behind the calls is not given here.

Columns and labels:
Staphylococcus aureus [1] = test: Antibacterial activity against log-phase methicillin-resistant Staphylococcus aureus ATCC 33591 assessed as growth inhibition after 24 hrs by broth microdilution method; format: functional; details: ATCC 33591, 24 h
Summary of the method: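 CLSI broth microdilution; 10^5 CFU/mL log-phase bacteria in cation-adjusted Mueller-Hinton broth with 2% NaCl, two-fold serial dilutions from 64 to 0.031 μg/mL; aerobic incubation 24 h at 37 °C; growth read as OD600; MIC = lowest concentration giving ≥90% growth inhibition.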

[2] = target: Tubulin beta chain (Sus scrofa) (UniProt P02554); test: Induction of pig MAP-rich beta-tubulin polymerization at 40 ug/ml measured for 60 mins by microtiter plate based light scattering assay
Tubulin beta chain (Sus scrofa), sequence (P02554 whole entry): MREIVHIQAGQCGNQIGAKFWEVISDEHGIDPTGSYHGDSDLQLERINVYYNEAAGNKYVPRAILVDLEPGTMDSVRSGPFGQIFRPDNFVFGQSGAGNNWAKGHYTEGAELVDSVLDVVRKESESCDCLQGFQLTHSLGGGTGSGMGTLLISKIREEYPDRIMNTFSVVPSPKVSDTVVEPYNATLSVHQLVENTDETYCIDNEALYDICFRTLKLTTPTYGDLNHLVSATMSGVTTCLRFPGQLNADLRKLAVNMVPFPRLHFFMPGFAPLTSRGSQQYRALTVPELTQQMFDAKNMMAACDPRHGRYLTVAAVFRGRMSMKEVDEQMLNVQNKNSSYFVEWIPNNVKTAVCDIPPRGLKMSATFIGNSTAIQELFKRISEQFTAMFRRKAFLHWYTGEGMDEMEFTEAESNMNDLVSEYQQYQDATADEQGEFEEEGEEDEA
Summary of the method: (§1)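 Porcine tubulin (70% β-tubulin, 30% MAPs) at 2 mg/mL with 1 mM GTP and compound in 80 mM PIPES NaOH pH 7.0, 2 mM MgCl2, 1 mM EGTA. A340 followed continuously at 37 °C for 60 min.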

Staphylococcus aureus [3] = test: Antibacterial activity against log-phase methicillin-sensitive Staphylococcus aureus 8325-4 assessed as growth inhibition after 24 hrs by broth microdilution method; format: functional; details: 8325-4, 24 h
Summary of the method: (§2)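 CLSI broth microdilution. Log-phase bacteria at 10^5 CFU/mL with two-fold serial dilutions (64 to 0.031 μg/mL). S. aureus tested in cation-adjusted Mueller-Hinton broth; E. faecalis in brain–heart infusion broth. Aerobic incubation 24 h at 37 °C. OD600 read; MIC is the lowest concentration giving ≥90% growth inhibition.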

[4] = target: T1, Cell division protein FtsZ (Staphylococcus aureus, UniProt P0A031); test: Binding affinity to Staphylococcus aureus FtsZ expressed in Escherichia coli cells assessed as dissociation constant by fluorescence spectroscopy
T1 sequence (P0A031 whole entry): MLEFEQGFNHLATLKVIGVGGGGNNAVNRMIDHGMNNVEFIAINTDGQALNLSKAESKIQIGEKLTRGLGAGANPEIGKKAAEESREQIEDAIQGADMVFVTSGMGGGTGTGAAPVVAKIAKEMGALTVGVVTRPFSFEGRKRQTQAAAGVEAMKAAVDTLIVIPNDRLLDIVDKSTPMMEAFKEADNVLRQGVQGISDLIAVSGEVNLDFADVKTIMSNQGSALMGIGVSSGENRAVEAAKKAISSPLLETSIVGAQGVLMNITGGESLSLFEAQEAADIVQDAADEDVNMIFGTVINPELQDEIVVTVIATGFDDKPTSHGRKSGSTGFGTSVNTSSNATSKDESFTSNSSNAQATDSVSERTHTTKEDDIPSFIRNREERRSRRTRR
Summary of the method: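 Recombinant SaFtsZ from E. coli titrated stepwise into compound (7 or 10 μM) in 50 mM Tris HCl pH 7.4, 50 mM KCl, 2 mM magnesium acetate. After 3 min equilibration per addition, emission scanned 510–370 nm and buffer-only titration background subtracted. Kd obtained by fitting intensity changes to a 1:1 binding model.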

Enterococcus faecalis [5] = test: Antibacterial activity against log-phase vancomycin-sensitive Enterococcus faecalis ATCC 19433 assessed as growth inhibition after 24 hrs by broth microdilution method; format: functional; details: ATCC 19433, 24 h; summary of the method: as §2
[6] = target: T2, Cell division protein FtsZ (Staphylococcus aureus) (UniProt P0A031); test: Induction of Staphylococcus aureus FtsZ polymerization at 40 ug/ml measured for 60 mins by microtiter plate-based light scattering assay
T2 sequence (whole entry): T1 sequence (P0A031 whole entry)
Summary of the method: (§3)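 Turbidity assay. 10 μM SaFtsZ plus compound (0–40 μg/mL) in 50 mM Tris HCl pH 7.4, 50 mM KCl, 2 mM magnesium acetate, 5 mM CaCl2, pre-equilibrated 10 min at room temperature. Started by adding 1 mM GTP or FtsZ; A340 followed for 60 min at 25 °C. For polymer stability, 1 mM GDP added mid-run.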

[7] = target: T2, Cell division protein FtsZ (Staphylococcus aureus); test: Induction of Staphylococcus aureus FtsZ polymerization at 40 ug/ml measured for 60 mins by microtiter plate-based light scattering assay in presence of GTP
Enterococcus faecalis [8] = test: Antibacterial activity against log-phase vancomycin-resistant Enterococcus faecalis ATCC 51575 assessed as growth inhibition after 24 hrs by broth microdilution method; format: functional; details: ATCC 51575, 24 h
Summary of the method: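 CLSI broth microdilution in brain–heart infusion broth; log-phase bacteria at 10^5 CFU/mL, two-fold serial dilutions 64 to 0.031 μg/mL; 24 h aerobic incubation at 37 °C; OD600 read-out; MIC taken as lowest concentration inhibiting growth ≥90%.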

[9] = target: T2, Cell division protein FtsZ (Staphylococcus aureus); test: Residual Staphylococcus aureus GTPase activity assessed as inorganic phosphate release upon GTP hydrolysis at 40 ug/ml preincubated for 10 mins before substrate addition measured after 2 hrs by malachite green based colorimetric analysis
[10] = target: T2, Cell division protein FtsZ (Staphylococcus aureus); test: Induction of Staphylococcus aureus FtsZ polymerization measured for 60 mins by microtiter plate-based light scattering assay; summary of the method: as §3
[11] = target: Tubulin beta chain (Sus scrofa) (UniProt P02554); details: 10 ug/ml
[12] = target: T2, Cell division protein FtsZ (Staphylococcus aureus); test: Induction of Staphylococcus aureus GTPase activity assessed as inorganic phosphate release upon GTP hydrolysis at less than 40 ug/ml preincubated for 10 mins before substrate addition measured after 2 hrs by malachite green based colorimetric analysis
Summary of the method: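 S. aureus FtsZ expressed in E. coli, 10 μM, with DMSO or compound (0.1–200 μg/mL) in 50 mM Tris HCl pH 7.4, 50 mM KCl, 2 mM Mg acetate, 5 mM CaCl2; duplicate reactions. After 10 min room-temperature pre-equilibration, 250 μM GTP added, 2 h at 37 °C. Pi by malachite green, A620, phosphate standard curve; expressed as percent of vehicle.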

HEK293 = test: Cytotoxicity against human HEK293 cells at 10 uM after 4 days by MTT assay; format: cell-based; details: hek293, 96 h
Summary of the method: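 MTT assay. HEK293 or MDCK cells kept at 37 °C, 5% CO2 in DMEM, seeded at 1500 cells per well. Continuous 4-day exposure to varying drug concentrations in triplicate wells, with a drug-free control. MTT read at end of day 4; IC50 determined.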

[13] = target: Tubulin beta chain (Sus scrofa) (UniProt P02554); test: Induction of pig MAP-rich beta-tubulin polymerization at 25 ug/ml measured for 60 mins by microtiter plate based light scattering assay; summary of the method: as §1

Structure (SMILES) | MIC90 (Staphylococcus aureus [1]) | Activity [2] | MIC90 (Staphylococcus aureus [3]) | Kd [4] | MIC90 (Enterococcus faecalis [5]) | Activity [6] | Activity [7] | MIC90 (Enterococcus faecalis [8]) | residual activity [9] | Activity [10] | inhibition [11] | Activity [12] | Activity (HEK293) | Activity [13]
COc1cc2cc(-c3cccc(-c4ccc(C(C)(C)C)cc4)c3)[n+](C)c(C)c2cc1OC.[I-] | 8 µg/mL | inactive | 1 µg/mL | 5.4 µM | 8 µg/mL | Active | Active | 8 µg/mL | 14.9% | Dose-dependent effect | – | – | – | –
COC(=O)Nc1nc2cc(C(=O)c3cccs3)ccc2[nH]1 | – | – | – | – | – | – | – | – | – | – | Active | – | – | –
COc1cc2cc(-c3cccc(C(C)(C)C)c3)nc(C/N=C(/C)N)c2cc1OC | 8 µg/mL (≈ 20.4 µM) | – | 8 µg/mL (≈ 20.4 µM) | – | 16 µg/mL (≈ 40.9 µM) | Active | – | 16 µg/mL (≈ 40.9 µM) | 64.8% | Dose-dependent effect | – | Active | – | –
COc1cc2cc(-c3cccc(-c4ccccc4)c3)nc(CCN=C(N)N)c2cc1OC | 2 µg/mL (≈ 4.69 µM) | – | 2 µg/mL (≈ 4.69 µM) | – | 8 µg/mL (≈ 18.8 µM) | Active | – | 8 µg/mL (≈ 18.8 µM) | 56% | Dose-dependent effect | – | Active | Non-toxic | –
COc1cc2cc(-c3cccc(C(C)(C)C)c3)nc(CN=C(N)N)c2cc1OC | 8 µg/mL (≈ 20.4 µM) | inactive | 4 µg/mL (≈ 10.2 µM) | – | 16 µg/mL (≈ 40.8 µM) | Active | – | 16 µg/mL (≈ 40.8 µM) | 60.4% | Dose-dependent effect | – | – | Non-toxic | –
COc1cc2cc(-c3cccc(-c4ccc(-c5ccccc5)cc4)c3)[n+](C)c(C)c2cc1OC.[I-] | 2 µg/mL | – | 1 µg/mL | 2 µM | 4 µg/mL | Active | – | 8 µg/mL | 30.2% | Dose-dependent effect | – | – | – | –
CC(=O)O[C@H]1C(=O)[C@@]2(C)[C@H]([C@H](OC(=O)c3ccccc3)[C@]3(O)C[C@H](OC(=O)[C@H](O)[C@@H](NC(=O)c4ccccc4)c4ccccc4)C(C)=C1C3(C)C)[C@]1(OC(C)=O)CO[C@@H]1C[C@@H]2O | – | – | – | – | – | – | – | – | – | – | – | – | – | Active
